Bioassay records (PubChem BioAssay)
In the library only some 1.5% were active in any assay of this set; here they are far more common.
HNF4A DNA FP – change in binding of human HNF4 alpha to DNA; AID 1224865; activity change, % at 10 µM; actives 0.3% (n = 360,000); P41235; HNF4a-FITC DNA binding, fluorescence polarization, 1 h; in the data active = activity change above about 30%, passing the limit was not always enough
Target sequence (P41235 whole entry, looked up): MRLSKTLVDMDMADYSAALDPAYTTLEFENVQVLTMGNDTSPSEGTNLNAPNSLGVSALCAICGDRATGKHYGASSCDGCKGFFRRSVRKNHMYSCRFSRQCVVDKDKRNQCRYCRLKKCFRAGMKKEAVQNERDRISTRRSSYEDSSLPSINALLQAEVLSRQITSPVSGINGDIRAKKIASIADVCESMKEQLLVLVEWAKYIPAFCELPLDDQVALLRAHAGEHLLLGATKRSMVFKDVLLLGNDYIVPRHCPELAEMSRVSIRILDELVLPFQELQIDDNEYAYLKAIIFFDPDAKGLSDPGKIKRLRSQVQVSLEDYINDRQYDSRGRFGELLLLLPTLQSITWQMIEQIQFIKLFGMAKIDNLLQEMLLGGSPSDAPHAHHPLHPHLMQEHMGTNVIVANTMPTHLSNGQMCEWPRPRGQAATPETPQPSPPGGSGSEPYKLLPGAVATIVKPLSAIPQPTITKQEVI
CSN deneddyl inh – blocks human CSN-mediated cullin deneddylation. actives 0.38% (n = 360,000). AID 651999. inhibition, % at 12.5 µM. Purified CSN, SCF-Nedd8-OG deneddylation, fluorescence polarization;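 active = pattern-corrected inhibition above about 35%, with an unprinted fluorescence ratio check between 0.5 and 1.5, limit read from the data, passing the limit was not always enough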;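 note: 0% = enzyme with substrate and 100% = substrate without enzyme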
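assay system = purified human Csn5 enzyme expressed in HEK293T cells | amount = 0.24 nM enzyme | buffer or medium = Tris/NaCl/DTT buffer, pH 7.5 | reagent = 10 nM SCFSkp2-Nedd8OG | compound = one concentration, 12.5 µM, 0.25% DMSO | times = 90 min reaction at room temperature | signal = FP | read-out basis = % inhibition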
TPT1 inh – blocks Candida albicans tRNA 2'-phosphotransferase; inhibition, % at 5 µM; actives 0.81% (n = 300,000); recombinant caTPT1, FP RNA substrate dephosphorylation; AID 1962;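 active = inhibition above the mean of all tested compounds plus 3 SD, set per screening campaign, cut at about 24% in these data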;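 note: plate controls were DMSO alone for no effect and ferristatin control at 100 nM for full effect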
Rpn11 inh – Rpn11 (human) deubiquitinase inhibition; O00487; human 26S proteasome, Ub4-pepOG fluorescence polarization; 20S core pre-blocked with epoxomicin; calls only at 20 µM; actives 0.59% (n = 360,000);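 active = inhibition at 20 µM, scaled to each plate's controls, above about 33%, limit read from the data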
caTPT1 confirm – TPT1 (C. albicans) inhibition, confirmation; shares compounds with TPT1 inh; recombinant caTPT1, fluorescence polarization, RNase T1 coupled; inhibition, % at 5 µM; actives 74% (n = 2,400);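 active = inhibition above the primary screen limit, the mean inhibition of all tested compounds plus 3 SD, cut at about 25% in these data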
RNase T1 counter – RNase T1 inhibition in TPT1 counter-screen; actives 83% (n = 2,400); inhibition, % at 5 µM; shares compounds with TPT1 inh; RNase T1 cleavage, fluorescence polarization, 1536-well; AID 2153;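 active = inhibition above the solvent-only control well mean plus 3 SD, limit set per screening run, cut at about 23% in these data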;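 note: plate controls were DMSO wells with enzyme for no effect and wells without RNase T1 for full effect; inhibitors block cleavage so intact labeled substrate keeps polarization high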
Target sequence (P00651 whole entry, looked up): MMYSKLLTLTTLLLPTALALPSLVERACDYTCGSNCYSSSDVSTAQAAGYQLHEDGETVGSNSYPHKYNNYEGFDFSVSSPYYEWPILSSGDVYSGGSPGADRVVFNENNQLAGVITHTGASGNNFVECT
* = called active by the depositor; i = inactive; . = no result shown; + = active, no number.

SMILES | HNF4A DNA FP | CSN deneddyl inh | TPT1 inh | Rpn11 inh | caTPT1 confirm | RNase T1 counter
CCCCN(C)C(=O)c1cn(C)c2ccc(S(=O)(=O)N3CCC(C)CC3)cc2c1=O | 6 | -2 | -2 | i | . | .
Cc1[nH]c2ccccc2c1/C=C/c1cc[n+](C)cc1 | 144 | 130 | . | . | . | .
COc1cccc(-c2nc3nc(C)cc(C)n3c2Nc2c(C)cccc2C)c1 | 53* | 32 | . | . | . | .
Cc1cccc(C)c1NC(=O)CN1CCN(C(=O)c2ccc(OCc3cn4ccccc4n3)cc2)CC1 | -1 | -5 | . | i | . | .
CCNc1ccc(Br)cc(C(=O)/C=C/c2ccc(Cl)cc2)c1=O | -1 | 32 | 64* | i | 46* | 71*
Cc1ccc(NC(=O)N2C3CCCC2CC(NC(=O)C2CC2)C3)cc1 (centres undefined) | -2 | 1 | 1 | i | . | .
Cc1cccc(C)c1-n1nnnc1C(c1ccccc1OC(F)(F)F)N1CCN(C/C=C/c2ccccc2)CC1 (centres undefined) | 2 | 1 | . | i | . | .
CCOc1cc(N(CC)CC)ccc1/C=C(/C#N)c1nc2ccccc2[nH]1 | 70 | 62 | + | . | 183* | 166*
COc1ccc(CNC(=O)CN(c2cccc(OC)c2)S(C)(=O)=O)cc1 | 0 | 0 | 76* | i | 2 | 6
CN(C)c1ccc(/C=C2\CCCc3c2nc2ccccc2c3C(=O)O)cc1 | 6 | 0 | 25* | i | 28* | 39*
CCN(CC(=O)Nc1ccc(C(=O)OC)cc1)Cc1ccccc1 | -4 | -3 | 46* | i | 8 | 10
Cc1ccc(S(=O)(=O)NCc2ccc(C(=O)N3CCCC3)cc2)cc1 | 4 | 4 | 33* | i | 6 | 10
Cc1ccc(C(=O)N/C(=C/c2ccc(-c3ccc([N+](=O)[O-])cc3)o2)C(=O)NCCCN(C)C)cc1 | 6 | 11 | 26* | i | 24* | 33*
CC(=Nc1cccc(O)c1)c1sc2ccccc2c1O | -5 | 1 | 66* | i | 94* | 105*
O=C(O)C1Nc2ccc(Br)cc2C2C=CCC12 (centres undefined) | -66 | 30 | 29* | i | 11 | 21
COc1ccc(N(C(=O)c2cccnc2)S(=O)(=O)c2cccc([N+](=O)[O-])c2)cc1 | 0 | -1 | 68* | i | 5 | 7
Nc1ccc2c(c1)Cc1cc([N+](=O)[O-])ccc1-2 | 37* | 18 | 53* | i | 56* | 65*
N#CCc1nc(C(c2ccccc2)c2ccccc2)no1 | 8 | 6 | 25* | . | 19 | 28*
N#Cc1c(C(F)(F)F)cc(-c2ccco2)nc1SCc1ccccn1 | 7 | 9 | 27* | . | 18 | 23*
NC(=O)c1c(NC(=O)c2c(F)cccc2F)sc2c1CCN(Cc1ccccc1)C2 | 6 | 13 | 36* | i | 14 | 23*
O=C1c2cccc3c(N4CCCCC4)ccc(c23)C(=O)N1c1ccc(O)cc1 | -104 | 15 | 72* | . | 61* | 61*
CC(C)C1N=C(c2ccc3c(c2)OCO3)CC(c2ccccc2O)N1 (centres undefined) | 6 | 1 | -2 | i | . | .
C=CCOC(=O)C1=C(C)OC(N)=C(C#N)C1c1ccoc1 (centres undefined) | 14 | 7 | 62* | i | 59* | 74*
CCOc1ncccc1C(=O)OCC(=O)NC(=O)c1ccccc1 | -2 | -3 | . | i | . | .
COc1cccc(OCCCn2ccnc2)c1 | -1 | 6 | 1 | i | . | .
SMILES | HNF4A DNA FP | CSN deneddyl inh | TPT1 inh | Rpn11 inh | caTPT1 confirm | RNase T1 counter
Cc1ccc(CN=Cc2[nH]c3ccc(Br)c(Cl)c3c2O)cc1 | 46* | 0 | 70* | i | 130* | 129*
CCCc1nc2c3ccccc3ccn2c1Cc1cccc(Cl)c1 | 7 | 8 | . | i | . | .
Cc1ccc(NC2=CC(=O)CC(C)(C)C2)cc1F | 0 | -3 | -2 | i | . | .
CCN(N=O)c1ccc(C=C2C=Cc3ccccc32)cc1 | 4 | 0 | . | i | . | .
CN(C)c1ccc(/C=N/OC(=O)Nc2ccccc2)cc1 | -1 | 3 | 5 | i | . | .
NC(=O)N/N=C/c1ccc(N2CCOCC2)s1 | 71* | 5 | 81* | . | 123* | 130*
CCCNC(=O)Cn1c(=O)/c(=C\c2ccc(-c3cccc([N+](=O)[O-])c3)o2)s/c1=C\C(=O)C(C)(C)C | -54 | 12 | 50* | i | -88 | -58
CCN(CC)c1ccc2cc(C(=O)Nc3ccccn3)c(=O)oc2c1 | 32 | -13 | 135* | i | 109* | 112*
C/C(CC(=O)NCc1ccco1)=N\NC(=O)Cc1cccc2ccccc12 | 3 | -4 | 2 | i | . | .
COc1ccc(/C=c2\s/c(=C/C(=O)c3ccc(C)cc3)[nH]c2=O)c(OC)c1 | 36 | -37 | 67* | . | 28* | 37*
Cc1cc(NC(=O)CCC(=O)N(CC(C)C)C(C(=O)NC(C)(C)C)c2ccccc2Cl)no1 (centres undefined) | -2 | 6 | -2 | i | . | .
COc1ccc(CN=Cc2c(O)[nH]c3ccccc23)cc1 | 3 | 1 | 1 | i | . | .
CCN(CC)c1ccc2cc(C=O)c(=O)oc2c1 | 14 | -73 | 121* | . | 102* | 101*
COc1ccc(C(=O)NCCS(=O)(=O)N2CCCC2)cc1 | 2 | -4 | -2 | i | . | .
CCN(CC)c1ccc2cc(/C(N)=N/NC(=O)c3cccs3)c(=O)oc2c1 | . | . | 87* | . | 108* | 112*
N#CCCN(C(=O)COC(=O)c1ccc(S(=O)(=O)N2CCCC2)cc1)c1cccc(Cl)c1 | 5 | -1 | . | i | . | .
CCCCN1C(=O)c2cccc3cc(O)cc(c23)C1=O | -6 | -3 | 37* | i | 42* | 48*
CCSc1nc(N)c(C#N)c(-c2ccco2)c1C#N | -1 | -1 | -2 | i | . | .
COc1ccc(CNC(=O)COC(=O)c2ccc(C)c(S(=O)(=O)N3CCOCC3)c2)cc1 | 2 | 2 | . | i | . | .
Cc1occc1C(=O)Nc1cccc(Cl)c1Cl | -3 | 0 | 2 | i | . | .
CN(C)c1ccc2c(c1)OC(N)=C(C#N)C2c1cccc(F)c1 (centres undefined) | 67 | 52 | 78* | . | 62* | 70*
Cc1ccc2oc(=O)c(/C=C(\O)c3cccs3)nc2c1 | 12 | 34 | -2 | . | . | .
CC(=O)C1=NOC(CNc2ncc(C(F)(F)F)cc2Cl)C1 (centres undefined) | 4 | -7 | 143* | i | 11 | 11
CC1CCCN(S(=O)(=O)c2ccc(Cl)s2)C1 (centres undefined) | -4 | 0 | -2 | i | . | .
